For 167 variants, yeast fitness results are on record in the RNAGym collection of RNA variant scans (doi:10.1126/science.aae0568).

B1: tRNA (parent)
chain: GUUCCGUUGGCGUAAUGGUAACGCGUCUCCCUCCUAAGGAGAAGACUGCGGGUUCGAGUCCCGUACGGAACG

Fewer inactive variants are shown than the library holds. Where only a bound is given, the exact number is not on record here.

This data set covers variants of B1. Briefly: yeast fitness relative to wild type (ratio to wild type); higher = fitter; tRNA-Arg(CCU), competitive growth, 37 C, YPD. Summed up: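 Gene amplicons from the start population and from each of six end populations were read by 100-nucleotide paired-end sequencing. Those end populations came from pooled Saccharomyces cerevisiae strains carrying tRNA-Arg(CCU) gene variants at the native locus, competed in YPD at 37°C for 24 hours. Fitness relative to wild type was worked out from changes in genotype frequencies. Genotypes needed ≥ 100 starting reads, and estimates < 0.5 were set to 0.5.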
A37G G39A A69U: the yeast fitness turned out to be 0.589.
For A37U A69C, the yeast fitness is 0.796.
Consider A37U A69U, for which the yeast fitness worked out at 0.723.
For G38A A45C A69U, the yeast fitness was 0.684.
As to G38A G52C C62U, the yeast fitness was 0.595.
A37U G48C G68U: the yeast fitness amounted to 0.57.
In the case of A37U U53G A65U, the yeast fitness is no more than 0.5.
On to G38A C61U, for which the yeast fitness was found to be 0.931.
In the case of G38A A65U, the yeast fitness was found to be 0.739.
Consider G38C G41C A65G, for which the yeast fitness was 0.597.
Regarding G38C A42G U64G, the yeast fitness was 0.781.
With A37U C62U the figure was 0.859; with A37G U64A, 0.61; with A37C G41A C49U C60G, no more than 0.5.
Regarding A37U U53A G58C, the yeast fitness is no more than 0.5.
Take G38A A42C A45C C62A: the yeast fitness was no more than 0.5.
Regarding A37U G52A A57C C60A, the yeast fitness is no more than 0.5.
In the case of A37C U47G C62G G68A it was 0.549; in that of G38C G41C C61U A70G, no more than 0.5; in that of A37G G50C U54A C61A, no more than 0.5.
For A37U U47C U53G C62U, the yeast fitness is no more than 0.5.
Regarding A37G G48A G50A U59G, the yeast fitness turned out to be 0.66.
G38A C61G G68C: the yeast fitness is no more than 0.5.
In the case of A37U G51A C66G, the yeast fitness was no more than 0.5.
As for A37G G44C A57U G67U A69C, the yeast fitness is no more than 0.5.
As to A37U G51A C55U, the yeast fitness is no more than 0.5.
On to G38C A42C C49A, for which the yeast fitness is no more than 0.5.
As for A37C G51A G67A, the yeast fitness came to 0.584.
Take A37C U47C: the yeast fitness was determined as 0.81.
As to A37U U54G, the yeast fitness is no more than 0.5.
Consider A37C G38A C55A A65C, for which the yeast fitness was no more than 0.5.
On to G38C C46A, for which the yeast fitness stood at 0.819.
In the case of G38C C66G G67U, the yeast fitness was no more than 0.5.
With A37U A65U the figure was 0.665; with G38A G39C C60A C66G, no more than 0.5; with A37G G41C A43U C66U A69C, no more than 0.5.
Consider G38C A43G C49G G51A, for which the yeast fitness was no more than 0.5.
Regarding A37C U54C, the yeast fitness was found to be 0.799.
A37U A40U U64C G67A: the yeast fitness is no more than 0.5.
With A37G C49G the figure was 0.788.
As to A37G C49A, the yeast fitness was found to be 0.546.
As for A37U G44A G67U A70G, the yeast fitness was no more than 0.5.
Consider G38C C49U, for which the yeast fitness worked out at 0.67.
As to G38C A40U, the yeast fitness is 0.639.
Turning to A37G C55A G58C G68C, the yeast fitness is no more than 0.5.
As to G38A G48A A65G, the yeast fitness is 0.559.
Take A37U A57C A69U A70C: the yeast fitness came out at 0.775.
In the case of A37C G44C G52C U59C C66U, the yeast fitness stood at 0.574.
As for A37U G44A, the yeast fitness turned out to be 0.602.
Take A37U G44C: the yeast fitness was found to be 0.784.
For the variant A37U C46U, the yeast fitness was 0.821.
As to A37G A42G A70U, the yeast fitness amounted to 0.539.
In the case of A37C U59G it was 0.712; in that of G38C G41C, 0.614; in that of A37U A42G A45U, 0.592.
Turning to A37G C46U C55U, the yeast fitness is no more than 0.5.
In the case of A37G A45C C46A it was 0.579.
In the case of A37C G67C it was 0.846.
As to A37C G67A, the yeast fitness came to 0.696.
As for A37U C61A, the yeast fitness was no more than 0.5.
With A37G A40C C61G A69U, the yeast fitness was no more than 0.5.
Turning to A37C G39C G50C, the yeast fitness is no more than 0.5.
With G38C A42G C62U the figure was no more than 0.5; with A37G G41A, 0.805; with G38A C49U, 1.03.
For A37U A43U A57U C66A, the yeast fitness is no more than 0.5.
With G38C C61A G67A, the yeast fitness is no more than 0.5.
In the case of A37U G50A, the yeast fitness stood at 0.804.
Take A37U U59A: the yeast fitness turned out to be 0.706.
Consider A37G G38A, for which the yeast fitness was found to be 0.725.
As to A37G C55A, the yeast fitness is no more than 0.5.
G38A A40U G50C C60G: the yeast fitness is no more than 0.5.
With A37U G67C the figure was 0.619; with G38A G48A C49G A69U, no more than 0.5.
In the case of A37G A42U G48C C49U it was 0.599; in that of A37U U47C U53G A69U, no more than 0.5; in that of G38A G52C G56A, 0.609.
Regarding A37G, the yeast fitness turned out to be 0.734.
In the case of A37U it was 0.722.
As for A37G G41C A43U, the yeast fitness is no more than 0.5.
As to A37U C55A C60U, the yeast fitness is no more than 0.5.
With G38A A40U G50C C60G A65U the figure was no more than 0.5; with A37U C62U C66G, no more than 0.5.
As to A37U A40U G56C A69U, the yeast fitness was no more than 0.5.
Consider G38C C46U A69U A70G, for which the yeast fitness is no more than 0.5.
For G38A A57G, the yeast fitness was 0.854.
Consider A37U G38A U59A, for which the yeast fitness is no more than 0.5.
As to A37G A40U G58C, the yeast fitness was 0.729.
Regarding A37G A40G A43G G52C U59G, the yeast fitness is no more than 0.5.
As to A37U C49A G52A C55U G56A, the yeast fitness was determined as 0.529.
For the variant A37G A57C, the yeast fitness was 0.545.
On to A37C G56A A69U, for which the yeast fitness is 0.647.
For G38A C62U, the yeast fitness was determined as 0.961.
Take A37C G52C C60G C61A C66U: the yeast fitness is no more than 0.5.
On to G38A C55U A57G, for which the yeast fitness is no more than 0.5.
On to G38C A40U G67A, for which the yeast fitness was no more than 0.5.
With G38C A65C C66U, the yeast fitness was no more than 0.5.
Consider A37U G58A G68A, for which the yeast fitness stood at 0.588.
Regarding A37G U53C G58A G68A, the yeast fitness is no more than 0.5.
Consider G38A A69U, for which the yeast fitness stood at 1.04.
In the case of A37U G44A C49U A57C C61G it was no more than 0.5; in that of A37G G56A C62A A70G, no more than 0.5; in that of G38A U47C G48A, 0.542.
On to A37U G51C A57C, for which the yeast fitness was 0.552.
For G38A C46U A69U, the yeast fitness turned out to be 0.686.
With G38C A42C, the yeast fitness worked out at 0.595.
On to G38C A42G, for which the yeast fitness was determined as 0.655.
In the case of A37U G48C U59C it was 0.533.
A37U G56A A65C: the yeast fitness was found to be 0.5.
As to A37U U47A C62U, the yeast fitness stood at 0.531.
With G38C C62U A69U, the yeast fitness was 0.603.
A37U C49A C62U: the yeast fitness was found to be 0.579.
With A37G G56A G63A the figure was no more than 0.5; with A37U A57C G58A A69U A70C, 0.542; with G38C A69C, 0.722.
G38C A69U: the yeast fitness was 0.788.
As to A37G C60G G68A, the yeast fitness was no more than 0.5.
On to G38A A42C A45U G52A, for which the yeast fitness was no more than 0.5.
A37U U54C U64A A69U: the yeast fitness is no more than 0.5.
With G38C C62A, the yeast fitness is 0.624.
In the case of G38C C62G it was 0.63.
Regarding A37U A42U G52C, the yeast fitness was determined as 0.575.
Turning to A37U G52C, the yeast fitness was no more than 0.5.
Consider G38A C60G, for which the yeast fitness turned out to be 0.623.
Consider G38A C60A, for which the yeast fitness is 0.646.
For the variant A37U A42C C55U A69U, the yeast fitness is no more than 0.5.
For the variant A37C G56A, the yeast fitness amounted to 0.829.
On to G38C C66U, for which the yeast fitness stood at 0.664.
As for G38C C66A, the yeast fitness turned out to be 0.561.
Take A37G A42C C55G G68C: the yeast fitness is no more than 0.5.
With A37C G58A, the yeast fitness is 0.844.
With A37G U53A the figure was no more than 0.5; with G38C A40U G51A C60U G68A, no more than 0.5.
Turning to G38A U47G, the yeast fitness was found to be 0.574.
For the variant A37U C49G, the yeast fitness is 0.652.
On to A37U C49A, for which the yeast fitness was determined as 0.712.
With A37G G56A, the yeast fitness turned out to be 0.825.
As for A37U U53G, the yeast fitness came out at 0.538.
As to A37U G58C, the yeast fitness is 0.789.
In the case of A37U U47G A57C it was no more than 0.5; in that of A37U G56C A57U, no more than 0.5; in that of A37G A69U, 0.856.
Take A37G A42C A65C A69C: the yeast fitness was 0.616.
In the case of G38A A42U U54A, the yeast fitness is no more than 0.5.
As for G38C G41C C55U, the yeast fitness was no more than 0.5.
Take G38A A40U G58C: the yeast fitness turned out to be 0.853.
Turning to A37C G44A, the yeast fitness was 0.776.
With G38C G39U C60A, the yeast fitness was no more than 0.5.
On to A37U A43G G63A G67C A70G, for which the yeast fitness came to 0.802.
Consider G38C C60U G68C, for which the yeast fitness was no more than 0.5.
In the case of G38C C55G G67A it was no more than 0.5; in that of A37G A45U C60U A70G, no more than 0.5.
As to A37U A65U C66G, the yeast fitness is no more than 0.5.
Turning to A37C G38C C55U, the yeast fitness was no more than 0.5.
As for A37G C60U, the yeast fitness was found to be 0.631.
As to A37G C60A, the yeast fitness was found to be 0.661.
On to A37G C60G, for which the yeast fitness was no more than 0.5.
Take A37G C62G: the yeast fitness was found to be 0.676.
Turning to A37G A45G G48A, the yeast fitness came to 0.557.
Regarding G38C C62U A70U, the yeast fitness stood at 0.533.
Regarding A37G A43U, the yeast fitness turned out to be 0.631.
As for A37G A43C, the yeast fitness came out at 0.89.
With G38A G39A A42G C46G the figure was 0.537.
On to A37U G50C G67A, for which the yeast fitness was no more than 0.5.
For the variant A37G G68A, the yeast fitness is 0.88.
In the case of A37G G68C it was 0.665; in that of G38C A45G A70C, 0.548.
